Assay outcomes from PubChem.
PRMT1 inh = PRMT1 (human) inhibition, primary screen. inhibition, % at 2.79 µM. recombinant PRMT1, activity-based probe fluorescence polarization. Q99873. actives 1.3% (n = 370,000);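 active means inhibition above about 21% made by adding two undisclosed values, limit read from the data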
rCAG RNA binder = binds r(CAG) RNA repeats; r(CAG) RNA repeat, TO-PRO-1 dye displacement fluorescence; inhibition, % at 3 µM; actives 1.3% (n = 370,000); AID 651821;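 active means inhibition above the plate cutoff, the mean of all test compounds on that plate plus 3 SD, cut at about 35% in these data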;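 further: 0% = DMSO alone and 100% = 100 µM mitoxantrone as full dye displacement; higher means more dye released from RNA so lower well fluorescence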
SIAE inh = blocks human sialic acid acetylesterase; SIAE FP-Rh probe binding, fluorescence polarization; inhibition, % at 9.66 µM; actives 0.69% (n = 370,000);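 active means inhibition above a cutoff: mean of compounds within the control limits plus 3 SD of those, cut at about 17% in these data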;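 further: 0% = plate median of compound wells and 100% = probe without SIAE protein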
ABHD4 inh = ABHD4 (mouse) inhibition, primary FP screen; AID 720543; inhibition, % at 8.92 µM; purified mABHD4, FP-Rh probe fluorescence polarization; actives 0.54% (n = 370,000); Q8VD66;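 active means inhibition exceeding the mean over every tested compound plus 3 SD, cut at about 30% in these data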;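 further: 0% = plate median of compound wells and 100% = S159A mutant with DMSO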
Target sequence (Q8VD66 whole entry, looked up): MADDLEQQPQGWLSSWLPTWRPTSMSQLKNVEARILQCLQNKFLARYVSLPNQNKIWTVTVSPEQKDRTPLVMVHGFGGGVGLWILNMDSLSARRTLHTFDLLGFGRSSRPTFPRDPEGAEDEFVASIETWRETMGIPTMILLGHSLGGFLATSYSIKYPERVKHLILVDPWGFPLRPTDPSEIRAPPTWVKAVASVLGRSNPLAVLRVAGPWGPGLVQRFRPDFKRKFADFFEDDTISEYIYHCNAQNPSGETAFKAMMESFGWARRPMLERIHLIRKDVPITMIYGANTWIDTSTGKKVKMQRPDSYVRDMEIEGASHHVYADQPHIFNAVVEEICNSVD
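Test system: mABHD4 protein; Read-out basis: % inhibition; Incubation: 45 min + 60 min at 25 °C; Repeats: single replicate; Technique: fluorescence polarization with parallel and perpendicular emission, 525/598 nm; Compound: 8.92 µM, single dose; Benchmarks: full inhibition S159A mutant plus DMSO, zero as sample-well median.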
TCR-CD3 inh = inhibitors of human TCR-CD3 interaction | TAMRA-labeled TCR probe fluorescence, biochemical | inhibition, % at 9.4 µM | actives 0.37% (n = 360,000) | AID 651800; in the data active means inhibition above about 19%;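 further: recombinant mutant TCR 2C K166C tagged with TAMRA read by polarization; 0% = receptor in buffer alone and 100% = receptor with positive control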
rCAG binder conf = r(CAG) RNA repeat binding, confirmation | shares compounds with rCAG RNA binder | actives 70% (n = 4,300) | TO-PRO-1 dye displacement fluorescence | inhibition, % at 3 µM;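 active means inhibition above a per-plate cutoff, the mean inhibition of sample wells plus 3 SD, cut at about 35% in these data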;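 further: loss of TO-PRO-1 fluorescence as compound displaces dye from 1x1 AA loop RNA; 0% = DMSO only wells and 100% = 100 µM mitoxantrone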
dCAG dye counter = disrupts DNA CAG TO-PRO-1 complex, flagging rCAG hits; inhibition, % at 3 µM; shares compounds with rCAG RNA binder; actives 94% (n = 4,300); AID 652068; d(CAG) DNA oligo TO-PRO-1 dye displacement, fluorescence;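 active means inhibition above its plate's cutoff, the mean test-well inhibition plus 3 SD, cut at about 4.8% in these data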;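 further: 0% = DNA dye mix with DMSO and 100% = 100 µM mitoxantrone; hits displace the dye from DNA and so lower well fluorescence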
dCAG dye DR = disrupts DNA CAG TO-PRO-1 complex in dose response | shares compounds with rCAG RNA binder | DNA CAG/GTC duplex TO-PRO-1 dye displacement fluorescence | IC50, µM | actives 20% (n = 250); in the data active means IC50 below about 10 µM
* hit, by the source's call; i = inactive; . = not tested or not shown. Most compounds without a hit are left out; they make up all but 3.3% or so of the library.

SMILES	PRMT1 inh	rCAG RNA binder	SIAE inh	ABHD4 inh	TCR-CD3 inh	rCAG binder conf	dCAG dye counter	others
COC(=O)c1sc(-c2ccc(Cl)cc2)cc1NC(=O)COCC(=O)O	2	46*	-16	-4	-5	52*	12*	dCAG dye DR=i
Cc1ccc(S(=O)(=O)N2[C@@H](c3ccc(Cl)c(Cl)c3)C(C(=O)O)=C[C@H]2CC2CCCC2)cc1	1	87*	-5	-28	1	86*	57*
Cc1nc2ccc(C(=O)N3CCN(C(=O)C(Cl)Cl)CC3)cc2n1C1CCCC1	3	4	2	-2	.	.	.
CCn1nc(NS(=O)(=O)c2ccc([N+](=O)[O-])cc2)c2cc3cccc(C)c3nc21	2	85*	10	11	2	69*	31*
C/C(=N\Nc1c(Cl)c(Cl)nc(C(=O)O)c1Cl)c1ccc(O)cc1	3	40*	-6	7	-3	9	4.5*
CCOc1ccccc1NC(=O)CSc1nc2nc(-c3cccs3)cc(C(F)(F)F)c2c(=O)[nH]1	4	70*	-51	-84	0	79*	48*
O=C(Nc1ccc(S(=O)(=O)Nc2ncccn2)cc1)c1ccccc1NS(=O)(=O)c1ccc(F)cc1	2	60*	-8	0	-2	29	6.5*
CCc1ccc(CC2S/C(=C(\C#N)C(C)=O)NC2=O)cc1 (stereo unspecified)	1	37*	7	7	5	20	2
CC(=O)C(=Cc1cn(-c2ccccc2)nc1-c1ccccc1)C(C)=O	-2	0	4	5	7	.	.
CCOC(=O)Cc1csc(NC(=O)CSc2nc(-c3ccccc3)c(C#N)c(=O)[nH]2)n1	4	64*	-4	-9	3	57*	20*
O=C(CSc1nnc(-c2ccco2)n1-c1ccc(Cl)cc1)Nc1ccc(S(=O)(=O)Nc2nccs2)cc1	-3	62*	-8	-14	.	57*	20*
CCCNC(=S)NNC(=O)c1cc(-c2cccnc2)nc2ccccc12	1	20	4	1	-2	.	.
Cc1c(/C=N\NC(=O)C2COc3ccccc3O2)c2ccccc2n1C (stereo unspecified)	1	4	5	6	-3	.	.
COC(=O)[C@]12C[C@H](CC(=O)NCc3cccc4ccccc34)C(=O)N(Cc3ccco3)C1=C[C@H](C(C)C)O[C@@H]2C1CC1	4	7	2	0	.	.	.
Cc1cnc(C(=O)OCC(=O)Nc2oc(-c3ccccc3)c(-c3ccccc3)c2C#N)cn1	2	46*	1	-14	2	51*	14*
O=Cc1ccc(/C=C2\c3ccccc3C(=O)N2c2ccccc2)o1	18	41*	10	41*	-4	23	15*
O=C(NC(NC(=S)Nc1c(Cl)cccc1Cl)C(Cl)(Cl)Cl)c1cccc([N+](=O)[O-])c1 (stereo unspecified)	6	47*	-174	-5	9	36*	16*
Cc1cccc(NC(=O)[C@@H]2CC(=O)O[C@@H]2c2ccccc2)c1C	-3	-1	1	7	.	.	.
Cc1cc(C(C)(C)C)cc(C)c1S(=O)(=O)N1CCN(C(=O)c2cc([N+](=O)[O-])c[nH]c2=O)CC1	-1	35*	1	-4	0	54*	18*
COc1ccc(C)c(NC(=O)[C@@H]2CCCN2S(=O)(=O)c2cccc3cccnc23)c1	3	.	-2	2	.	.	.
CC(=O)Nc1ccc(NC(=O)c2cc(-c3ccccc3)nc3ccccc23)cc1	1	10	-13	-13	-3	.	.
CSc1ncc(Cl)c(C(=O)Nc2nnc(SC/C=C/c3ccccc3)s2)n1	1	66*	1	-47	9	67*	20*
COc1ccc(C2C(C(=O)N3CCN(C=O)CC3)CC(=O)N2c2ccc(OC)cc2)cc1 (stereo unspecified)	-2	2	14	2	.	.	.
O=C(/C=C/c1ccoc1)c1ccccc1O	2	3	-2	-1	-4	.	.
C(=N\Nc1nc2ccccc2[nH]1)/c1ccccc1	5	0	13	11	0	.	.
SMILES	PRMT1 inh	rCAG RNA binder	SIAE inh	ABHD4 inh	TCR-CD3 inh	rCAG binder conf	dCAG dye counter	others
CCCc1ccc(C(O)c2ncc(-c3cccc(C)c3)[nH]2)cc1 (stereo unspecified)	-4	5	0	-5	2	.	.
O=C(O)c1ccc(COc2ccccc2/C=C2\NC(=O)N(Cc3ccccc3F)C2=O)cc1	1	42*	-15	-21	5	45*	14*
Nc1nc2c(c(=O)[nH]1)C(c1cccc3ccccc13)C1=C(N2)c2ccccc2C1=O (stereo unspecified)	9	78*	-18	-8	3	57*	34*
CCOC(=O)C1=C(C)N=c2s/c(=C3/C(=O)Nc4ccccc43)c(=O)n2C1c1ccc(C)cc1 (stereo unspecified)	23*	43*	-31	-13	8	53*	22*	dCAG dye DR=i
CC(C)N1CCCCC(NC(=O)c2c(F)cccc2F)C1=O (stereo unspecified)	-5	0	1	-4	.	.	.
CCN(CC)C(=O)CC[C@H]1CC[C@]2(CCCN(Cc3ccccn3)C2)O1	-1	-1	2	0	.	.	.
Cc1ccc(NC(=O)CCC(=O)NNC(=S)Nc2ccccc2)c(C)c1	14	-2	0	1	-7	.	.
O=C(NCc1ccccn1)c1nc(-c2ccc(C(F)(F)F)cc2)no1	-1	-2	1	-3	2	.	.
Cc1ccc(S(=O)(=O)N2[C@@H](c3ccc(Br)cc3)C(C(=O)O)=CC[C@H]2c2cccs2)cc1	0	74*	-3	1	-3	66*	29*
CCOc1ccc(N2CC(C(=O)N3CCN(c4ccccn4)CC3)CC2=O)cc1 (stereo unspecified)	-2	-6	0	2	2	.	.
COc1cccc(C(c2c(C)[nH]n(-c3ccccc3)c2=O)c2c(C)[nH]n(-c3ccccc3)c2=O)c1O	11	38*	6	19	-10	33	12*
O=C(COc1ccc2c(-c3ccccc3)cc(=O)oc2c1)N[C@@H](Cc1c[nH]c2ccc(O)cc12)C(=O)O	7	37*	8	0	-5	39*	13*
O=C1NN(c2ccccc2)C(=O)/C1=C\c1cccc(OC(=O)c2cccs2)c1	5	37*	8	16	2	68*	28*
CCOc1ccc(/C=C(\C(=O)O)c2ccc(S(=O)(=O)N3CCCCC3)s2)cc1OC	-1	38*	1	10	8	35*	10*
OCC[C@@H]1C[C@H](O)[C@@H](O)[C@@]2(OCCc3cc(C(F)(F)F)ccc32)O1	-1	1	-7	-3	4	.	.
